Data as given in ChEMBL document CHEMBL1158069, “Antiplasmodial metabolites isolated from the marine octocoral Muricea austera” (J Nat Prod, 2006).

Legend:
Plasmodium falciparum = assay: Antiplasmodial activity against chloroquine-resistant Plasmodium falciparum W2 as parasite DNA microfluorimetric assay; type: functional, organism-based
How it was run: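 P. falciparum W2 (chloroquine-resistant) grown by the Trager–Jensen method at 2% hematocrit in RPMI 1640 with 10% human serum. Growth inhibition read microfluorimetrically by PicoGreen intercalation into parasite DNA. IC50 in µM.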

Trypanosoma cruzi = assay: Antitrypanosomal activity against Trypanosoma cruzi Tulahuen C4 infected in african green monkey Vero cells assessed as growth inhibition of […] by beta-galactosidase reporter gene assay; type: functional, organism-based
How it was run: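 Recombinant Tulahuen clone C4 expressing β-galactosidase reporter; […] grown inside Vero cells with test samples. β-Gal cleavage of chlorophenol red-β-D-galactoside (CPRG) read colorimetrically at 570 nm. IC50 taken as concentration giving 50% inhibition of parasite growth versus untreated control, on duplicate samples.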

SMILES | IC50 (Plasmodium falciparum) [µM] | IC50 (Trypanosoma cruzi) [µM]
CCCCCCCCCCCCCC(=O)NCCc1ccc(O)cc1 | 34 | 
O[C@@H]1[C@@H](O)[C@@H](O)CO[C@H]1O [L-ARABINOSE] | > 50 | > 50
C=C[C@H]1CC[C@H]2[C@@H]3CC=C4C[C@@H](O[C@@H]5OC[C@@H](OC(C)=O)[C@@H](O)[C@@H]5O)CC[C@]4(C)[C@H]3CC[C@]12C | 80 | 101
CC(=O)O/C1=C/Cc2c(C)coc2C/C(C)=C/CC1 | > 50 | 
CCCCCCCCCCCC(=O)O[C@@H]1[C@@H](OC(=O)CCCCCCCCCCC)[C@H](OC)OC[C@@H]1OC(=O)CCCCCCCCCCC | > 50 | > 50
CO[C@@H]1OC[C@H](OC(=O)c2ccccc2)[C@H](OC(=O)c2ccccc2)[C@H]1OC(=O)c1ccccc1 | 21 | > 50
CCCCCCC(O)CCCCCCCCCCC(=O)NCCc1ccc(O)cc1 (stereo not given) | 62 | 
NCCc1ccc(O)cc1 [TYRAMINE] | 160 | 
CCCCCCCCCCCC(=O)O[C@@H]1[C@@H](OC(=O)CCCCCCCCCCC)[C@@H](OC)OC[C@@H]1OC(=O)CCCCCCCCCCC | > 50 | > 50
CO[C@@H]1O[C@H](COC(=O)c2ccccc2)[C@H](OC(=O)c2ccccc2)[C@H](OC(=O)c2ccccc2)[C@H]1OC(=O)c1ccccc1 | > 50 | > 50
CO[C@H]1O[C@H](COC(=O)c2ccccc2)[C@H](OC(=O)c2ccccc2)[C@H](OC(=O)c2ccccc2)[C@H]1OC(=O)c1ccccc1 | 29 | > 50
CC(=O)NCCc1ccc(O)cc1 | > 50 | 
C=C[C@H]1CC[C@H]2[C@@H]3CC=C4C[C@@H](O[C@@H]5OC[C@@H](OC(C)=O)[C@@H](OC(C)=O)[C@@H]5OC(C)=O)CC[C@]4(C)[C@H]3CC[C@]12C | 28 | 28
CO[C@H]1OC[C@H](OC(=O)c2ccccc2)[C@H](OC(=O)c2ccccc2)[C@H]1OC(=O)c1ccccc1 | 35 | > 50
CC/C=C\C/C=C\C/C=C\CCCC(=O)NCCc1ccc(O)cc1 | 38 | 
CO[C@@H]1OC[C@H](OC(C)=O)[C@H](OC(C)=O)[C@H]1OC(C)=O | > 50 | > 50
C=C[C@]1(C)Cc2occ(C)c2C[C@H]1C(=C)OC(C)=O | 42 | 173

SMILES | IC50 (Plasmodium falciparum) [µM] | IC50 (Trypanosoma cruzi) [µM]
O=C(NCCc1ccc(OC(=O)c2ccccc2)cc1)c1ccccc1 | 64 | 
O=C(CCCCC(=O)NCCc1ccc(O)cc1)NCCc1ccc(O)cc1 | 117 | 
CCCCCCCCCC(=O)NCCc1ccc(O)cc1 | 72 | 
CCCCCCCCC/C(C)=C\C(=O)NCCc1ccc(O)cc1 | 36 | > 50
CO[C@H]1O[C@H](C)[C@H](OC(=O)c2ccccc2)[C@H](OC(=O)c2ccccc2)[C@H]1OC(=O)c1ccccc1 | 43 | > 50
CCCCCCCCCCCC(=O)NCCc1cc(Br)c(O)c(Br)c1 | 17 | 
O=C(NCCc1ccc(O)cc1)c1ccccc1 | > 50 | 
CCCCCCCCCCCC(=O)NCCc1ccc(O)cc1 | 47 | 
C=C[C@H]1CC[C@H]2[C@@H]3CC=C4C[C@@H](O[C@@H]5OC[C@@H](O)[C@@H](OC(C)=O)[C@@H]5O)CC[C@]4(C)[C@H]3CC[C@]12C | 67 | 96
CC1CS(=O)(=O)CCN1/N=C/c1ccc([N+](=O)[O-])o1 (stereo not given) [NIFURTIMOX] |  | 11
CCCCCCCCCC(C)CC(=O)NCCc1ccc(O)cc1 (stereo not given) | 45 | > 50
CCCCO[C@@H]1OC[C@H](OC(C)=O)[C@H](OC(C)=O)[C@H]1OC(C)=O | > 50 | > 50
CCCCCCCCCCCCNC(=O)CCc1ccc(O)cc1 | 24 | 
CC[C@H](O)CC(=O)NCCc1ccc(O)cc1 | > 50 | 
CO[C@@H]1O[C@H](C)[C@H](OC(=O)c2ccccc2)[C@H](OC(=O)c2ccccc2)[C@H]1OC(=O)c1ccccc1 | 36 | > 50
O=CNCCc1ccc(O)cc1 | > 50 | 
